The nature of the assay: Concentration required to inhibit the activity of inositol monophosphatase by 50%. In a few lines: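 Human recombinant IMPase expressed in E. coli and purified to homogeneity. […] Enzyme adjusted so ≤10% substrate used. Duplicate rates at six inhibitor concentrations plus no-inhibitor control, fitted to v = V0/(1+[I]/IC50).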

By IC50 is commonly meant the midpoint of a concentration-inhibition curve. Low values mean greater potency in that assay, high ones weaker potency in that assay. `O=c1c(O)c(-c2cc3ccccc3o2)cc(-c2cc3ccccc3o2)c(O)c1O` came in with an IC50 of 40 µM.
On to `O=Cc1cccc(-c2cc(-c3cccc(C=O)c3)c(O)c(=O)c(O)c2O)c1`, for which the IC50 was over 100 µM.
The result for `O=c1ccc(-c2cccc(-c3nnc(-c4ccc5ccccc5c4)o3)c2)c(O)c(O)c1O` reads 40 µM; that for `O=c1ccc(-c2ccc3ccccc3c2)c(O)c(O)c1O`, over 100 µM; that for `O=c1c(O)c(-c2ccccc2F)cc(-c2ccccc2F)c(O)c1O`, over 200 µM.
As to `NCCc1ccc(-c2ccc(=O)c(O)c(O)c2O)cc1`, the IC50 worked out at 90 µM.
The result for `CC(=O)Nc1cccc(-c2ccc(=O)c(O)c(O)c2O)c1` reads 20 µM.
As for `O=c1ccc(-c2ccc(O)cc2)c(O)c(O)c1O`, it took 10 µM to reach half-maximal inhibition (IC50).
For `O=c1c(O)c(-c2ccc(C(F)(F)F)cc2)cc(-c2ccc(C(F)(F)F)cc2)c(O)c1O` the value was 200 µM; for `O=c1c(O)c(-c2ccc(O)cc2)cc(-c2ccc(O)cc2)c(O)c1O`, 10 µM.
For `O=c1ccc(-c2cncnc2)c(O)c(O)c1O` the value was 10 µM; for `O=c1c(O)c(O)ccc(-c2cccc(O)c2O)c1O`, 7 µM.
The result for `O=c1c(O)c(O)ccc(-c2ccsc2)c1O` reads 25 µM.
In the case of `O=c1c(O)cccc(O)c1O`, the IC50 was 10 µM.
Consider `O=c1c(O)c(O)ccc(-c2ccc(C(F)(F)F)cc2)c1O`, for which the IC50 came out at 130 µM.
The result for `N#Cc1cccc(-c2ccc(=O)c(O)c(O)c2O)c1` reads 4 µM; that for `O=Cc1cccc(-c2ccc(O)c(O)c(=O)c2O)c1`, 20 µM.
For `O=c1c(O)c(O)ccc(-c2cc(C(F)(F)F)cc(C(F)(F)F)c2)c1O` the value was 10 µM.
For `O=c1c(O)c(-c2cccc(-c3nnc(-c4ccc5ccccc5c4)o3)c2)cc(-c2cccc(-c3nnc(-c4ccc5ccccc5c4)o3)c2)c(O)c1O` the value was over 200 µM.
The compound `O=c1ccc(-c2cccc3ccccc23)c(O)c(O)c1O` had an IC50 of 20 µM.
On to `O=c1c(O)c(-c2ccsc2)cc(-c2ccsc2)c(O)c1O`, for which it took 35 µM to reach half-maximal inhibition (IC50).
The result for `O=c1cccc(-c2ccccc2)c(O)c1O` reads 200 µM.
The result for `O=c1c(O)c(-c2cccc(C(F)(F)F)c2)cc(-c2cccc(C(F)(F)F)c2)c(O)c1O` reads over 200 µM; that for `O=c1ccc(-c2ccccc2F)c(O)c(O)c1O`, 65 µM.
The result for `O=c1c(O)c(-c2cc(C(F)(F)F)cc(C(F)(F)F)c2)cc(-c2cc(C(F)(F)F)cc(C(F)(F)F)c2)c(O)c1O` reads 70 µM.
For `O=c1c(O)c(-c2ccc3ccccc3c2)cc(-c2ccc3ccccc3c2)c(O)c1O`, the IC50 was over 100 µM.
The result for `O=c1c(O)c(O)ccc(-c2cccc([N+](=O)[O-])c2)c1O` reads 8 µM.
For `O=c1c(O)c(O)ccc(-c2cc3ccccc3o2)c1O` the value was 7 µM; for `O=c1c(O)c(Br)cc(Br)c(O)c1O`, 10 µM; for `CC(=O)Nc1cccc(-c2cc(-c3cccc(NC(C)=O)c3)c(=O)c(O)c(O)c2O)c1`, 65 µM.
The result for `O=c1c(O)c(O)ccc(-c2cccs2)c1O` reads 15 µM.
The compound `N#Cc1cccc(-c2cc(-c3cccc(C#N)c3)c(O)c(=O)c(O)c2O)c1` gave an IC50 of 30 µM.
Turning to `O=c1c(O)c(-c2cccc3ccccc23)cc(-c2cccc3ccccc23)c(O)c1O`, the IC50 was over 100 µM.
The result for `O=c1ccc(CCCCO)c(O)c(O)c1O` reads 5 µM.
The result for `O=c1ccc(-c2ccccc2)c(O)c(O)c1O` reads 20 µM; that for `O=c1c(O)c(O)ccc(-c2cccc(C(F)(F)F)c2)c1O`, 10 µM; that for `O=c1c(O)c(-c2cccc([N+](=O)[O-])c2)cc(-c2cccc([N+](=O)[O-])c2)c(O)c1O`, 20 µM.
For `O=c1c(O)c(O)ccc2cc(O)c(O)c(O)c12` the value was over 200 µM.
